Laboratory results reported in ChEMBL document CHEMBL1126834, “Chemistry, binding affinities, and behavioral properties of a new class of "antineophobic" mitochondrial DBI receptor complex (mDRC) ligands” (J Med Chem, 1993).

Legend:
Cannabinoid receptor 1 = Cannabinoid receptor 1 (Rattus norvegicus, UniProt P20272); test: Inhibitory activity, measured by displacement [3H]CP-55940 from cannabinoid receptor (CB1) in rat brain; format: tissue-based
[1] = Inhibitory activity at GABA B receptor, measured by the ability to displace [3H]baclofen from GABA B receptor in rat brain; format: tissue-based
[2] = biological target: GABA-A receptor; anion channel; test: Inhibitory activity at GABA A receptor, measured by the ability to displace [35S]TBPS from GABA A receptor in rat brain; format: tissue-based
[3] = biological target: GABA-A receptor; anion channel; test: Inhibitory activity at GABA A receptor, measured by the ability to displace [3H]GABA from GABA A receptor in rat brain; format: tissue-based
[4] = biological target: GABA-A receptor; anion channel; test: Inhibitory activity at GABA A receptor, measured by the ability to displace [3H]flumazenil from GABA A receptor in rat brain; format: tissue-based
[5] = biological target: GABA-A receptor; anion channel; test: Inhibitory activity at GABA A receptor, measured by the ability to displace [3H]zolpidem from GABA A receptor in rat brain; format: tissue-based
Rattus norvegicus [6] = test: Tested for antineophobic activity using the elevated plus maze test administered at 51 umol/kg perorally in rats; format: functional
[7] = biological target: T1, Gastrin/cholecystokinin type B receptor (Rattus norvegicus, UniProt P30553); test: Inhibitory activity by measuring its ability to displace [3H]L-365260 from cholecystokinin receptor in rat brain; format: tissue-based
T1 sequence (P30553 whole entry): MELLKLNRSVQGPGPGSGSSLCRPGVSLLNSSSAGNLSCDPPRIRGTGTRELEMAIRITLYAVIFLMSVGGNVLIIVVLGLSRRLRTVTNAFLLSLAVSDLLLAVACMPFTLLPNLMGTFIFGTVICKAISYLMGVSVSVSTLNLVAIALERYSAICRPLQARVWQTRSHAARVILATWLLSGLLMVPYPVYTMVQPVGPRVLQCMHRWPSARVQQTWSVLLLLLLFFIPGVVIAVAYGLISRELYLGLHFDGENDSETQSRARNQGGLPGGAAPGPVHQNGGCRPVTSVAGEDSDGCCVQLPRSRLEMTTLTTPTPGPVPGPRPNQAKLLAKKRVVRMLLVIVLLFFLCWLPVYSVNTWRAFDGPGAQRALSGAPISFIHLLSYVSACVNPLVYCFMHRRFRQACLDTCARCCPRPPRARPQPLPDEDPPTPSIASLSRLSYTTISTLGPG

[8] = biological target: Adrenergic receptor alpha; test: Inhibitory activity by measuring its ability to displace [3H]WB-4101 from alpha-adrenergic receptor in rat brain; format: tissue-based
[9] = biological target: Adrenergic receptor alpha; test: Inhibitory activity by measuring its ability to displace [3H]clonidine from alpha-adrenergic receptor in rat brain; format: tissue-based
Adrenergic receptor beta = Adrenergic receptor beta (Rattus norvegicus, UniProt P18090+P10608+P26255); test: Inhibitory activity by measuring its ability to displace [125I]pindolol from beta-adrenergic receptor in rat brain; format: tissue-based
[10] = Inhibitory activity by measuring its ability to displace [3H]glycine from glycine receptor in rat brain; format: tissue-based
Glutamate NMDA receptor = test: Inhibitory activity by measuring its ability to displace [3H]-MK-801 from glutamate(NMDA) receptor in rat brain; format: tissue-based
[11] = Tested for inhibitory activity by measuring its ability to displace [3H]AMPA from glutamate (non-NMDA) receptor in rat brain; format: tissue-based
[12] = Inhibitory activity by measuring its ability to displace [3H]spiperone from dopamine or serotonin 5-HT-1 receptors in rat brain; format: tissue-based
Opioid receptor = Opioid receptor (Rattus norvegicus, UniProt P33533+P34975+P33535); test: Inhibition of [3H]naxolone binding to opiate receptors in rat brain; format: tissue-based
Translocator protein = Translocator protein (Rattus norvegicus, UniProt P16257); test: Binding affinity against mitochondrial DBI complex (peripheral benzodiazepine receptor) using primary cultures of glial cells
Method in brief: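 Glia from cerebella of 8-day-old Sprague–Dawley rat pups, trypsin-dissociated and grown 14 days (~95% astroglia). Cells lysed in 50 mM Hepes pH 7.4, 4 μg protein per tube. Incubated with [3H]4'-chlorodiazepam and competitor for 90 min at 4 °C, then filtered. Nonspecific binding defined with 10 μM 4'-chlorodiazepam. Triplicate competition curves; IC50 by nonlinear regression, converted to Ki (Bylund–Yamamura).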

[13] = biological target: Serotonin 2 (5-HT2) receptor (Rattus norvegicus); test: Inhibitory activity by measuring its ability to displace [3H]ketanserin from serotonin receptor in rat brain
[14] = biological target: Sigma receptor (Rattus norvegicus); test: Tested for inhibitory activity by measuring its ability to displace [3H]3-PPP from sigma receptor in rat brain
Rattus norvegicus [15] = test: Tested for antineophobic activity using the elevated plus maze test administered at 53 umol/kg perorally in rats; format: functional
[16] = biological target: Adrenergic receptor alpha; test: Displacement of [3H]clonidine from alpha-adrenergic receptor in rat brain; format: tissue-based
Rattus norvegicus [17] = test: Tested for antineophobic activity using the elevated plus maze test administered at 59 umol/kg perorally in rats; format: functional
Rattus norvegicus [18] = test: Tested for antineophobic activity using the elevated plus maze test administered at 58 umol/kg perorally in rats; format: functional
Rattus norvegicus [19] = test: Tested for antineophobic activity using the elevated plus maze test administered at 55 umol/kg perorally in rats; format: functional

Chain of Translocator protein (P16257 whole entry, looked up): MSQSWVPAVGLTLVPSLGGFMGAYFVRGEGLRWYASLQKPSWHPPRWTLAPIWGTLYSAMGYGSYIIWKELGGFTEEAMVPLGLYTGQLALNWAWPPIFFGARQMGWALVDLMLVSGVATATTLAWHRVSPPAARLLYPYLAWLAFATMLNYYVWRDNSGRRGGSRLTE
Chain of Cannabinoid receptor 1 (P20272 whole entry): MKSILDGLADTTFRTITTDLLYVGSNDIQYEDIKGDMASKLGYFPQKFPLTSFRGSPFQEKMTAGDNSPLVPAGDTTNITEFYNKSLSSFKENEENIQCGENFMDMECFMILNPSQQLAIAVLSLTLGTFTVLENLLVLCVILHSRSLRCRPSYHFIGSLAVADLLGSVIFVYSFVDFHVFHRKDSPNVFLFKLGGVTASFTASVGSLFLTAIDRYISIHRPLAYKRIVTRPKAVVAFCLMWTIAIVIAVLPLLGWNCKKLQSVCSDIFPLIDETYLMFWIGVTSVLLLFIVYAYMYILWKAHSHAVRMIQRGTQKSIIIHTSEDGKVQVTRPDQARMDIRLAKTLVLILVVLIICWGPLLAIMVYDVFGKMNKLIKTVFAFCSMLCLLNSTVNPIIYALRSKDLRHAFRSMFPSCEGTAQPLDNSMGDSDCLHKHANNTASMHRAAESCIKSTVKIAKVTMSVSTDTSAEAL

Compound | IC50 (Cannabinoid receptor 1) | IC50 [1] | IC50 [2] | IC50 [3] | IC50 [4] | IC50 [5] | IC50 [7] | IC50 [8] | IC50 [9] | IC50 (Adrenergic receptor beta) | IC50 [10] | IC50 (Glutamate NMDA receptor) | IC50 [11] | IC50 [12] | IC50 (Opioid receptor) | Ki (Translocator protein) | IC50 [13] | IC50 [14] | IC50 [16] | No. of entries (Rattus norvegicus [18]) | other results
CCCCCCN(CCCCCC)C(=O)Cc1c2n(c3ccccc13)Cc1ccccc1-2 | > 1 µM | > 1 µM | > 1 µM | > 1 µM | > 1 µM | > 1 µM | > 1 µM | > 1 µM |  | > 1 µM | > 1 µM | > 1 µM | > 1 µM | > 1 µM |  | 0.0077 µM |  |  | > 1 µM | 2 | Time (Rattus norvegicus [18]): 6.4%
CCCCCCN(CCCCCC)C(=O)Cc1c(-c2ccccc2)[nH]c2ccc(Cl)cc12 | > 1 µM | > 1 µM | > 1 µM | > 1 µM | > 1 µM | > 1 µM | > 1 µM | > 1 µM | > 1 µM | > 1 µM | > 1 µM | > 1 µM | > 1 µM | > 1 µM |  | 0.0041 µM |  |  |  |  | No. of entries (Rattus norvegicus [19]): 2.3; Time (Rattus norvegicus [19]): 4.3%

Now from value to compound, other results behind:

IC50 (Cannabinoid receptor 1) | IC50 [1] | IC50 [2] | IC50 [3] | IC50 [4] | IC50 [5] | IC50 [7] | IC50 [8] | IC50 [9] | IC50 (Adrenergic receptor beta) | IC50 [10] | IC50 (Glutamate NMDA receptor) | IC50 [11] | IC50 [12] | IC50 (Opioid receptor) | Ki (Translocator protein) | IC50 [13] | IC50 [14] | IC50 [16] | Compound | No. of entries (Rattus norvegicus [18]) | other results
> 1 µM | > 1 µM | > 1 µM | > 1 µM | > 1 µM | > 1 µM | > 1 µM | > 1 µM | > 1 µM | > 1 µM | > 1 µM | > 1 µM | > 1 µM | > 1 µM | > 1 µM | 0.0036 µM | > 1 µM | > 1 µM |  | CCCCCCN(CCCCCC)C(=O)Cc1c(-c2ccc(Cl)cc2)[nH]c2ccc(Cl)cc12 |  | No. of entries (Rattus norvegicus [6]): 2.3; Time (Rattus norvegicus [6]): 5.3%
> 1 µM | > 1 µM | > 1 µM | > 1 µM | > 1 µM | > 1 µM | > 1 µM | > 1 µM |  | > 1 µM | > 1 µM | > 1 µM | > 1 µM | > 1 µM | > 1 µM | 0.0023 µM | > 1 µM | > 1 µM | > 1 µM | CCCCCCN(CCCCCC)C(=O)Cc1c(-c2ccc(F)cc2)[nH]c2ccc(Cl)cc12 |  | No. of entries (Rattus norvegicus [15]): 0.4; Time (Rattus norvegicus [15]): 0.4%
> 1 µM | > 1 µM | > 1 µM | > 1 µM | > 1 µM | > 1 µM | > 1 µM | > 1 µM |  | > 1 µM | > 1 µM | > 1 µM | > 1 µM | > 1 µM |  | 0.2 µM |  |  | > 1 µM | CCCCCCN(CCCCCC)CCc1c(-c2ccc(F)cc2)[nH]c2ccccc12 |  | No. of entries (Rattus norvegicus [17]): 2; Time (Rattus norvegicus [17]): 4.1%
> 1 µM | > 1 µM | > 1 µM | > 1 µM | > 1 µM | > 1 µM | > 1 µM | > 1 µM | > 1 µM | > 1 µM | > 1 µM | > 1 µM | > 1 µM | > 1 µM |  | 0.2 µM |  |  |  | CCCN(CCC)C(=O)Cc1cn(Cc2ccc(Br)cc2)c2ccccc12 | 0.6 | Time (Rattus norvegicus [18]): 1%
